The text below walks through data of publication PMC5323440 (World Journal of Gastroenterology, 2017).

Marks after values point to notes of the source that are not given here.

The conditions of data set [1]: released from SLZ in the colon; cited from earlier work.
Data set [2] has as its system myeloperoxidase (MPO). Nature of the data set: TNBS-induced experimental colitis: colonic MPO activity. As to conditions: TNBS colitis rats, day 11, oral treatment day 6 to 10. Type of data set: in vivo, Wistar rats. In outline:
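Colon dissected on day 11 from TNBS-colitic male Wistar rats (intrarectal TNBS 100 mg/kg in 50% ethanol on day 3; oral dosing in 1% sodium CMC days 6-10; n = 6). MPO assayed by a published method, one unit degrading […] hydrogen peroxide at 25 °C. Reported as […]; one-way ANOVA with Dunnett's test.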

The subject of data set [3] is TNBS-induced colitis. As to the kind of experiment: TNBS-induced experimental colitis: clinical activity score rate. Type of data set: in vivo, Wistar rats. As to conditions: for Clinical activity score rate, 6 d: day 6, oral treatment day 6 to 10; for Clinical activity score rate, 6 d / Clinical activity score rate, 7 d / Clinical activity score rate, 8 d / Clinical activity score rate, 9 d / Clinical activity score rate, 10 d / Clinical activity score rate, 11 d: score 0-4; for Clinical activity score rate, 7 d: day 7, oral treatment day 6 to 10; for Clinical activity score rate, 8 d: day 8, oral treatment day 6 to 10; for Clinical activity score rate, 9 d: day 9, oral treatment day 6 to 10; for Clinical activity score rate, 10 d: day 10, oral treatment day 6 to 10; for Clinical activity score rate, 11 d: day 11, after oral treatment day 6 to 10. In outline: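 Male Wistar rats (200-230 g, n = 6/group), starved 48 h, given intrarectal TNBS 100 mg/kg in 50% v/v ethanol (0.25 mL) on day 3. Oral dosing days 6-10 as 1% sodium CMC suspension, equimolar to parent acid. Weight loss, stool consistency and rectal bleeding each scored 0-4 daily and averaged per group. Two-way ANOVA with Bonferroni versus disease control.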

For data set [4], the system named is chronic UC. As to conditions: chronic UC patients ref 24; cited from earlier work.
Data set [5] is described as follows: In vivo pharmacokinetics in plasma after oral administration. Also noted: species or system Wistar rats. As to conditions: rat. In outline: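 Male Wistar rats (200-250 g, n = 6) housed in metabolic cages, fasted 24 h, water ad libitum. Single oral dose of prodrug (377.5 mg) or parent acid (270 mg) suspended in sodium CMC in saline (1 mL). Retro-orbital blood taken at 0 min, every 15 min for 1 h, bi-hourly to 12 h, and at 24 h, into EDTA tubes. Plasma quantified by HPLC against 80% human plasma calibration.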

Data set [6] can be described thus: Partition coefficient, n-octanol/water, shake flask method. Format: physicochemical.
Data set [7] can be described thus: Aqueous solubility in distilled water. Type of data set: physicochemical. As to conditions: 25 ± 1 °C.

As for `Nc1ccc(O)c(C(=O)O)c1` [Prodrug 5-ASA, 5-aminosalicylate], the “Fraction entering circulation by absorption from large intestine” value in data set [1] was 30%.

As for `O=C(O)c1cc(/N=N/c2ccc(S(=O)(=O)Nc3ccccn3)cc2)ccc1O` [SLZ, Sulfasalazine], the “Colonic MPO activity” value in data set [2] is reported as 36.21 mU/100 mg tissue. Further, in data set [3], the “Clinical activity score rate, 6 d” value is listed as 2.88 ± 0.83; the “Clinical activity score rate, 7 d” value is 2.44 ± 0.50; the “Clinical activity score rate, 8 d” value worked out at 1.61 ± 1.13; the “Clinical activity score rate, 9 d” value amounted to 1.11 ± 1.01. Also, in data set [3], the “Clinical activity score rate, 10 d” value is 0.72 ± 0.75 and the “Clinical activity score rate, 11 d” value is given as 0.38 ± 0.60 ^e. For the same compound, in data set [4], the Remission rate is 75%.

For `N[C@@H](Cc1c[nH]c2ccccc12)C(=O)O` [T, L-tryptophan], in data set [3], the “Clinical activity score rate, 6 d” value is 2.44 ± 0.69; the “Clinical activity score rate, 7 d” value turned out to be 2.60 ± 0.58; the “Clinical activity score rate, 8 d” value worked out at 2.94 ± 0.82; the “Clinical activity score rate, 9 d” value was determined as 2.66 ± 0.66. In data set [3], the “Clinical activity score rate, 10 d” value is recorded as 2.16 ± 1.08 and the “Clinical activity score rate, 11 d” value is 1.88 ± 1.17 ^a.

Consider `N[C@H](Cc1ccccc1)C(=O)O` [P, D-phenylalanine], for which, in data set [3], the “Clinical activity score rate, 6 d” value was 2.22 ± 0.83; the “Clinical activity score rate, 7 d” value stood at 2.55 ± 0.50; the “Clinical activity score rate, 8 d” value was determined as 3.16 ± 1.04; the “Clinical activity score rate, 9 d” value was found to be 3.33 ± 1.15. Also, in data set [3], the “Clinical activity score rate, 10 d” value came out at 2.66 ± 1.44 and the “Clinical activity score rate, 11 d” value is 2.27 ± 1.13^NS.

Take `C[C@H]1[C@H](C)CC[C@]2(C)CC[C@]3(C)C(=CC[C@@H]4[C@@]5(C)CC[C@@H](O)[C@](C)(C(=O)O)[C@@H]5CC[C@]43C)[C@H]12` [BBA, β-boswellic acid]: the “Colonic MPO activity” value in data set [2] is on record as 60.71 mU/100 mg tissue. For the same compound, in data set [3], the “Clinical activity score rate, 6 d” value was found to be 2.77 ± 1.34; the “Clinical activity score rate, 7 d” value is listed as 3.00 ± 1.00; the “Clinical activity score rate, 8 d” value was 2.33 ± 0.57; the “Clinical activity score rate, 9 d” value is on record as 1.99 ± 0.66. For the same compound, in data set [3], the “Clinical activity score rate, 10 d” value was 1.33 ± 1.15 and the “Clinical activity score rate, 11 d” value is listed as 0.99 ± 1.10 ^e. Besides, the “Minimized clinical activity score rate” value in data set [3] (oral treatment day 6 to 10) was found to be 79%. Further, in data set [5], the “Time of disappearance of BBA from blood” value stood at 24 h, the “Time of first appearance of BBA in blood” value came to 30 min and the “Time of maximum BBA in blood” value worked out at 240 min. In data set [6], the “log Poct” value is reported as 9.3. In data set [7], the “Aq. Solubility” value was “practically insoluble”.

Regarding `N[C@@H](Cc1c[nH]cn1)C(=O)O` [H, L-histidine], in data set [3], the “Clinical activity score rate, 6 d” value was 2.33 ± 0.67; the “Clinical activity score rate, 7 d” value was found to be 2.55 ± 0.50; the “Clinical activity score rate, 8 d” value is recorded as 2.88 ± 0.83; the “Clinical activity score rate, 9 d” value turned out to be 2.77 ± 0.69. Besides, in data set [3], the “Clinical activity score rate, 10 d” value stood at 2.60 ± 0.82 and the “Clinical activity score rate, 11 d” value is 2.00 ± 1.00^NS.

In the case of `N[C@@H](Cc1ccc(O)cc1)C(=O)O` [TY, L-tyrosine], in data set [3], the “Clinical activity score rate, 6 d” value was found to be 2.11 ± 0.84; the “Clinical activity score rate, 7 d” value is reported as 2.55 ± 0.50; the “Clinical activity score rate, 8 d” value turned out to be 3.22 ± 1.07; the “Clinical activity score rate, 9 d” value is listed as 3.33 ± 1.15. Besides, in data set [3], the “Clinical activity score rate, 10 d” value was found to be 2.72 ± 1.49 and the “Clinical activity score rate, 11 d” value is reported as 2.33 ± 1.45^NS.
